High-throughput results: PubChem, Sanford-Burnham Center for Chemical Genomics
Sampled rows, rich in hits. Any-hit rate of the full collection: about 2.9%.
SENP6 block – blocks the human protease SENP6 | AID 2599 | 1.8% of 330,000 active | inhibition, % at 10 µM | Recombinant SENP6 catalytic domain, aminoluciferin luminescence;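 active = inhibition above about 50% at the single tested dose, limit read from the data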
Target sequence (Q9GZR1 628-1112 limits assumed): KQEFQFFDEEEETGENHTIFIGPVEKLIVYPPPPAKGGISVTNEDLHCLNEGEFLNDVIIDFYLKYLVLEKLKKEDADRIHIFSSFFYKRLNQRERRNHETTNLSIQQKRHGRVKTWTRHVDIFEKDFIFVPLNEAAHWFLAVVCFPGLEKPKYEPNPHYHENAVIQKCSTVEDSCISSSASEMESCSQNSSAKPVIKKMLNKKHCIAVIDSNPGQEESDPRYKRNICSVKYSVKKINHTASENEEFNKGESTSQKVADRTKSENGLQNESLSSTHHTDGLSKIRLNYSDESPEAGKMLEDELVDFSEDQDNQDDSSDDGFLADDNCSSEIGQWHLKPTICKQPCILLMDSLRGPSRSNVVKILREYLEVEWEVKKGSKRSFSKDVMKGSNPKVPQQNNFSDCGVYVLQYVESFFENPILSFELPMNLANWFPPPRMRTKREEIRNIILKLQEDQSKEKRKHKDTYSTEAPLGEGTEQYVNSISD
SENP8 block-1 – blocks human SENP8 cleavage of Nedd8 substrate; Q96LD8; recombinant SENP8, Nedd8 substrate fluorescence; inhibition, % at 20 µM; 0.64% of 360,000 active; AID 602440; in the data active = inhibition mostly above about 40%, no sharp cut-off; inactive = mostly below about 27%
SENP8 block-2 – SENP8 protease inhibition. Q96LD8. inhibition, % at 10 µM. 1.2% of 330,000 active. purified SENP8, Z-RLRGG-aminoluciferin cleavage, luminescence; in the data active = inhibition above about 50%
SENP1 inh – blocks the human SENP1 SUMO protease catalytic domain | Q9P0U3 | recombinant SENP1 catalytic domain, CyPet-SUMO1-YPet FRET cleavage | inhibition, % at 10 µM | 0.21% of 360,000 active;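 active = inhibition at least 30% at 10 µM, raw YFP signal under a set limit, fluorescence ratio 0.5 to 1.5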
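Material – human SENP1 catalytic domain · Input – SENP1 enzyme, 20 pM final · Compound dosing – single concentration of 10 µM compound, 0.5% DMSO final · Timing – enzyme reaction for 50 min at room temperature, dark · Measured by – FRET fluorescence in CFP and YFP emission channels · Control set – no-enzyme wells low, DMSO-plus-enzyme wells high control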
Apaf1 inhib – blocks human Apaf-1 apoptosome activity; 0.71% of 330,000 active; AID 489030; inhibition, % at 20 µM; reconstituted apoptosome caspase-3 activity, DEVD-Rh110 fluorescence; O14727; active = inhibition of at least 40% at 20 µM
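detection = Rh110 fluorescence intensity | test system = biochemical Apaf-1 apoptosome reconstitution | also added = cytochrome c and DEVD-Rh110 substrate | schedule = 30 min plus 50 min, RT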
SENP7 block – blocks the human protease SENP7; AID 434973; 1.5% of 330,000 active; recombinant SENP7, Z-RLRGG-aminoluciferin luminescence, 40 min; Q9BQF6; inhibition, % at 5 µM;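 active = inhibition above about 50% at the single test dose, limit read from the data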
Numbers stand for hits; n = inactive; x = no result given.

SMILES	SENP6 block	SENP8 block-1	SENP8 block-2	SENP1 inh	Apaf1 inhib	SENP7 block
COC(=O)Nc1nnc(/C=C/c2ccc(OC)cc2)s1	59	n	n	n	n	n
CC(C)CC(=O)N1CCN(c2ccc([N+](=O)[O-])c(NCc3ccccc3)c2)CC1	n	53.6	n	n	n	n
CC(C)(C)n1c(O)c2n(c1=O)Cc1ccccc1N=C2c1ccccc1	x	n	x	n	x	x
N=C1C=CC=C2C1=NC1(CCCCC1)N2O	n	36	n	n	n	n
O=c1c(O)c(-c2ccc(O)c(O)c2)oc2cc(O)cc(O)c12	53	33	n	n	n	n
COc1cc(NCCCCC(C)N)c2nccc(C)c2c1 (centres undefined)	x	n	x	n	x	x
Cc1ccc2c(c1)-c1c(ssc1=S)C(C)(C)N2C(=O)CSc1nncn1C	n	43	n	n	n	n
Cc1ccc2nc3ccc(N4CCCC4)nn3c(=O)c2c1	n	n	n	n	n	n
CC(=O)OCCNc1cc(N2CCN(C)CC2)c2noc3c2c1C(=O)c1ccccc1-3	x	46.9	x	n	x	x
CC(C)C[C@@H](CN)NC(=O)c1nc[nH]c1C(=O)N[C@@H](C)C(=O)CNC[C@H](C)NC(=O)c1nc[nH]c1C(=O)N[C@@H](C)C(=O)O	x	n	x	n	x	x
N#Cc1cccc(NC(=O)c2cc(C3CCCCN3S(=O)(=O)c3cccc4cccnc34)on2)c1 (centres undefined)	x	n	x	n	x	x
C[C@@H]1ON(C)[C@H]2C[C@H]3c4[nH]c5ccc(-c6ccc7c(c6)OCO7)cc5c4CCN3C(=O)[C@@H]12	x	n	x	n	x	x
COc1ccc(CCNC(=O)CSc2nnc(-c3ccco3)c(-c3ccco3)n2)cc1OC	n	x	n	x	43	n
CCN(C(=O)C(C)N1C(=O)/C(=C/c2ccco2)SC1=S)C1CCS(=O)(=O)C1 (centres undefined)	n	48	n	n	n	n
Cc1ccc(SCn2nnc3ccccc3c2=O)c(C)c1	n	n	n	n	n	n
O=C1CSC(c2cccc(F)c2)N1c1c(F)cccc1F (centres undefined)	n	n	n	n	n	n
C=CCN1C(=O)/C(=C/c2ccsc2)SC1=S	n	46	n	n	n	n
O=C(NN1C(=O)/C(=C\c2ccc(O)c([N+](=O)[O-])c2)SC1=S)c1ccccc1Cl	n	67.7	n	33.2	n	n
CCOc1cc(OCC)cc(C(=O)N2CCC[C@H]2C(=O)N2CCC[C@H]2C(=O)NCc2cccc(OC)c2)c1	x	n	x	n	x	x
O=C1/C(=C\c2ccc(-c3ccccc3Cl)o2)SC(=S)N1CC1CCCO1 (centres undefined)	n	44	n	n	n	n
CC1(C)CC(N=C2C([N+](=O)[O-])=CC=C3C2=NC2(CCCCC2)N3O)CC(C)(C)N1	n	50	n	n	n	n
COc1ccc(-c2noc(COc3ccc4c(c3)OCO4)n2)cc1	n	n	n	n	n	n
CCOc1cc(N2CCOCC2)c(OCC)cc1NS(=O)(=O)c1cc(NC(C)=O)ccc1OC	n	n	n	n	n	n
O=C(O)c1ccccc1NN=Cc1ccccc1	x	n	x	n	x	x
CCOc1cccc(CNc2ccc(O)cc2)c1OCc1ccc(Cl)cc1Cl	n	68.9	n	n	n	n
SMILES	SENP6 block	SENP8 block-1	SENP8 block-2	SENP1 inh	Apaf1 inhib	SENP7 block
CC1=NN(c2ccc(Br)cc2)C(=O)/C1=C/c1ccc(-c2ccccc2C(=O)O)o1	n	n	n	n	78	n
CCSc1ncc(Cl)c(C(=O)Nc2ccccc2Cl)n1	n	n	n	n	n	n
Cc1c(/C=C/C(=O)c2cccs2)cnn1C	n	n	n	n	n	n
c1ccc2c(-c3cc(NCc4ccncc4)n4nccc4n3)cccc2c1	x	n	x	n	x	x
O=C(Nc1nc2ccc([N+](=O)[O-])cc2s1)c1ccco1	83	x	75	x	n	n
CN1CCC/C1=C/C=C1\SC(=S)NC1=O	x	82	x	n	x	x
O=C(COc1ccccc1Cl)Nc1ccc2oc(=O)ccc2c1	n	n	n	n	n	n
O=C(Nc1ccc(Cl)cc1Cl)c1ccc(-c2ccccc2)cc1	n	n	n	n	n	n
CN1CCN(C2=C(Cl)C(=O)c3ccccc3C2=O)CC1	x	73.1	x	n	x	x
CN1CCN(c2ccc(Cl)cc2NC(=O)CCN2C(=O)c3ccccc3C2=O)CC1	n	n	n	n	n	n
Cn1c(O)c(/C=N/NC(=O)c2cc3ccccc3cc2O)c2ccccc21	97	n	93	n	n	n
O=C1/C(=C\c2cc(Cl)c(O)c(Cl)c2)SC(=S)N1Cc1ccccc1	x	48.1	x	n	x	x
COc1[nH]c(/N=C/c2ccccc2)c(C#N)c1C#N	n	n	n	69.6	n	n
O=C(Cc1cccc(NC(=O)C2CCCN(C(=O)c3ccccc3)C2)c1)Nc1ccc(C(=O)N2CCOCC2)cc1 (centres undefined)	x	n	x	n	x	x
CC1(C)OC2COC(c3[nH]nc4c(=O)[nH]c(=O)[nH]c34)C2O1 (centres undefined)	x	n	x	n	x	x
Cc1cccc(CN2C(=O)/C(=C\c3ccc(C(=O)NCCCN4CCN(C)CC4)cc3)Oc3ccccc32)c1	n	n	n	n	53	n
CN(C)c1ccc(Nc2nc(N)c3ccccc3n2)cc1	95.7	n	94.6	n	n	98.9
CCOc1ccc(S(=O)(=O)Nc2cc(SCC(=O)O)c(O)c3ccccc23)cc1	x	46	x	n	x	x
CCN1C(=O)C(=CC=CN(C)c2ccccc2)SC1=S	x	62	x	n	x	x
CC[n+]1c(/C=C/c2ccc(N(C)C)cc2)ccc2ccccc21	x	47	x	n	x	x
O=C(Nc1nsc(-c2ccccc2)n1)c1cccs1	63.7	n	n	n	n	62.0
Cc1ccc(O)c(NC(=O)c2cc(-c3ccccc3)on2)c1	n	n	n	n	n	n
CC(=O)Nc1cccc(Nc2cnccn2)c1	x	n	x	n	x	x
COc1ccc(N2CCN(C(=O)c3ccc(C)c(Cl)c3)CC2)cc1	n	40	n	n	n	n
O=C1C(Cl)=C(NC(=O)c2ccccc2)C(=O)C(Cl)=C1NC(=O)c1ccccc1	n	n	n	n	56	n
SMILES	SENP6 block	SENP8 block-1	SENP8 block-2	SENP1 inh	Apaf1 inhib	SENP7 block
O=C(c1ccccc1)c1ccc(-c2ccc(O)cc2)cc1	50	n	51	n	n	n
COc1ccc(/C=C/c2nnc(NC(C)=O)s2)cc1	n	n	n	n	n	n
COc1cc(/C=C2\SC(=S)N(NC(=O)c3cccnc3)C2=O)ccc1O	n	n	n	48.9	n	n
COc1ccc(/C=C2\SC(=S)N(CCCC(=O)N3CCOCC3)C2=O)cc1OC	n	n	n	n	n	n
COc1ccc(C(=O)O/N=C(\N)c2ccc(Br)cc2)cc1	n	n	n	n	n	n
CC[n+]1ccccc1/C=C/c1ccc(N(C)C)cc1	x	n	x	87	x	x
NC(=O)c1ccsc1NC(=O)c1cc(=O)c2ccccc2o1	n	n	n	n	n	65.3
CCC(=O)c1ccccc1OCCN1C(=O)NC(C)(C)C1=O	n	n	n	n	n	n
COc1ccc(C2=Nc3ccccc3NC(=O)C2N(Cc2ccccc2)C(=O)C2=NNC(=O)CC2)cc1 (centres undefined)	x	n	x	n	x	x
